Screening data (PubChem)
Only some compounds are listed: those with a hit (about 3% of all), similar ones and a draw of the others.
SENP6 inh: inhibitors of human SENP6 protease; Q9GZR1; Recombinant SENP6 catalytic domain, aminoluciferin luminescence; inhibition, % at 10 µM; 330,000 compounds, 1.8% hits; AID 2599;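 active = inhibition above about 50% at the single tested dose, limit read from the data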
SENP7 inh: blocks the human protease SENP7; Q9BQF6; recombinant SENP7, Z-RLRGG-aminoluciferin luminescence, 40 min; inhibition, % at 5 µM; 330,000 compounds, 1.5% hits; AID 434973;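 active = inhibition above about 50% at the single test dose, limit read from the data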
UBC13 polyUb: inhibitors of human UBC13 polyubiquitin chain formation | inhibition, % at 20 µM | 330,000 compounds, 0.47% hits | TR-FRET | P61088; in the data active = inhibition above about 45%, passing the limit was not always enough
Apaf1 inhib: human Apaf-1 inhibition; O14727; reconstituted apoptosome caspase-3 activity, DEVD-Rh110 fluorescence; inhibition, % at 20 µM; 330,000 compounds, 0.71% hits; AID 489030; active = inhibition of at least 40% at 20 µM
Target sequence (O14727 whole entry, looked up): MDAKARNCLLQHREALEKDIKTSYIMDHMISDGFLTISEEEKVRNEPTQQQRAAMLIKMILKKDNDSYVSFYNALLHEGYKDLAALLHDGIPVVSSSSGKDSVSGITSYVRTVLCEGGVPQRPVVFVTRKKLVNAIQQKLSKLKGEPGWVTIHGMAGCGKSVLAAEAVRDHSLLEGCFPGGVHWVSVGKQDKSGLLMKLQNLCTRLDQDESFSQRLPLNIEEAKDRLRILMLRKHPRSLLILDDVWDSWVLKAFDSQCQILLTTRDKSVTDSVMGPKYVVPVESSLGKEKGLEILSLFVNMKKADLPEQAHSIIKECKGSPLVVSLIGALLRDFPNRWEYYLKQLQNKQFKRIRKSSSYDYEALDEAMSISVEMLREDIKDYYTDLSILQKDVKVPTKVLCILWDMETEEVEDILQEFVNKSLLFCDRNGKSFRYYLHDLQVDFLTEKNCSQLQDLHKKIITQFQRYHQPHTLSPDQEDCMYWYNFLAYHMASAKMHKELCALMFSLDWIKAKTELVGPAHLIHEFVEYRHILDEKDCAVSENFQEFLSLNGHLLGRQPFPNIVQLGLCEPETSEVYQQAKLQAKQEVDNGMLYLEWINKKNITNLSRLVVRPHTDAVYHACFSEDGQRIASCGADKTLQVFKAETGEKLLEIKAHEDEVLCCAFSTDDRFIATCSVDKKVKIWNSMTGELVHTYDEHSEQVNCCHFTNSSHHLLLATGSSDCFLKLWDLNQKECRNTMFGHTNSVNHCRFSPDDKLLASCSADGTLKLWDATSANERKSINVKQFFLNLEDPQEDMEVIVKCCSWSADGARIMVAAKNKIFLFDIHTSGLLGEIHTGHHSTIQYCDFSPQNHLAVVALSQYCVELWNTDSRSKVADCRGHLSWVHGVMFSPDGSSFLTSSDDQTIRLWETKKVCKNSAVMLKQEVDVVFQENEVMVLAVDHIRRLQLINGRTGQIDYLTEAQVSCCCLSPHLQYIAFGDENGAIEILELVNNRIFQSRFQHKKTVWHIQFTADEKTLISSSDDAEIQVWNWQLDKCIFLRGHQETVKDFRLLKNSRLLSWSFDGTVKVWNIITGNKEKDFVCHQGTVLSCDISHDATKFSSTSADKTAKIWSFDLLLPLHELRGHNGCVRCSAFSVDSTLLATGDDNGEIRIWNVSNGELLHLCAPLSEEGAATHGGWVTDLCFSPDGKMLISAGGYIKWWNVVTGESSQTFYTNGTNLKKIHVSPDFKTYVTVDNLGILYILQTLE
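detection = Rh110 fluorescence intensity | test system = biochemical Apaf-1 apoptosome reconstitution | also added = cytochrome c and DEVD-Rh110 substrate | schedule = 30 min plus 50 min, RT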
SENP8 block-1: inhibitors of human SENP8 protease. Q96LD8. purified SENP8, Z-RLRGG-aminoluciferin cleavage, luminescence. inhibition, % at 10 µM. 330,000 compounds, 1.2% hits; in the data active = inhibition above about 50%
SENP8 block-2: inhibitors of human SENP8 protease. inhibition, % at 20 µM. 360,000 compounds, 0.64% hits. AID 602440. recombinant SENP8, Nedd8 substrate fluorescence; in the data active = inhibition mostly above about 40%, no sharp cut-off; inactive = mostly below about 27%
Casp3 UBC13 ctr: inhibits human caspase-3 in UBC13 counter-screen. 1,400 compounds, 4% hits. AID 488856. Recombinant caspase-3, Caspase-Glo 3/7 luminescence, 60 min. shares compounds with UBC13 polyUb. inhibition, % at 20 µM;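 active = mean inhibition across replicates above about 26%, limit read from the data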
UBC13 confirm: confirmation of human UBC13 polyubiquitin inhibitors | 1,400 compounds, 68% hits | inhibition, % at 10 µM | UBC13 polyubiquitination, TR-FRET, biochemical | shares compounds with UBC13 polyUb; in the data active = inhibition above about 45%
Each line names hits and unclear results; the compound was inactive in the other large screens (follow-up assays come after a bar, where shown).

CCOc1ccc(C(C(=O)NCC2CCCO2)N(C(=O)c2snc(C(N)=O)c2N)c2ccccc2F)cc1 (centres undefined)	UBC13 polyUb 48 | Casp3 UBC13 ctr inactive | UBC13 confirm 48
CCN(CC)CCOc1ccc(/C(=C(\Cl)c2ccccc2)c2ccccc2)cc1	UBC13 polyUb 74, Apaf1 inhib 66 | Casp3 UBC13 ctr inactive | UBC13 confirm 81
COc1ccc(C[C@H]2CN3C(=NC[C@@H]3Cc3ccc(O)cc3)N2CCNC(=O)c2ccc(C)c(Br)c2)cc1	UBC13 polyUb 74.2 | Casp3 UBC13 ctr inactive | UBC13 confirm 56.0
NC1=NC[C@H](Cc2ccc(O)cc2)N1CCc1cc(C(F)(F)F)cc(C(F)(F)F)c1	UBC13 polyUb 51.6 | Casp3 UBC13 ctr inactive | UBC13 confirm inactive
Cc1ccc2nc(N(CCCN(C)C)C(=O)c3sc4ccccc4c3Cl)sc2c1	UBC13 polyUb 49.2 | Casp3 UBC13 ctr inactive | UBC13 confirm 63.9
COc1ccc2nc(NC(=O)c3ccccc3-c3ccccc3C(=O)O)sc2c1	none
O=C(NCC(=O)N(CC1CCCO1)C(C(=O)NC1CCCC1)c1ccc(F)cc1)c1ccco1 (centres undefined)	none
O=C(C1=C[C@@H](c2coc3ccccc3c2=O)C[C@@H](OCc2ccc(CO)cc2)O1)N1CCN(Cc2ccc3c(c2)OCO3)CC1	UBC13 polyUb 75.6 | Casp3 UBC13 ctr inactive | UBC13 confirm 56.9
CC1(C(=O)NS(=O)(=O)c2ccc(Br)cc2)CCN1C(=O)Cc1ccsc1 (centres undefined)	none (no result: SENP6 inh, SENP7 inh, UBC13 polyUb, Apaf1 inhib, SENP8 block-1)
COc1ccc2cc(CN(C)C(=O)CN3C(=O)NC4(CCCC4)C3=O)ccc2c1	none (no result: SENP6 inh, SENP7 inh, UBC13 polyUb, Apaf1 inhib, SENP8 block-1)
CC1CCN(CCNC(=O)c2ccc3c(=O)n(Cc4ccc(Cl)cc4)c(=S)[nH]c3c2)CC1	UBC13 polyUb 45 | Casp3 UBC13 ctr inactive | UBC13 confirm 61
Cc1c(CCOC(=O)CC23CC4CC(CC(C)(C4)C2)C3)sc[n+]1CC(=O)c1ccccc1	UBC13 polyUb 63 | Casp3 UBC13 ctr inactive | UBC13 confirm 52
CCCCN1C(=N)N([C@@H](CN2CCC[C@H]2CN2C(N)=NC[C@@H]2Cc2ccccc2)C(C)C)C[C@H]1Cc1ccccc1	UBC13 polyUb 47 | Casp3 UBC13 ctr inactive | UBC13 confirm inactive
O=C(COC(=O)/C=C/c1cccc(F)c1)NC1CCCCC1	none (no result: SENP6 inh, SENP7 inh, UBC13 polyUb, Apaf1 inhib, SENP8 block-1)
COc1cc(-c2cc(=O)c3c(O)c(OC)c(OC)cc3o2)cc(OC)c1O	UBC13 polyUb 49 | Casp3 UBC13 ctr inactive | UBC13 confirm inactive
COC(=O)Cc1cc(=O)[nH]c(Nc2nc3ccccc3o2)n1	UBC13 polyUb 58 | Casp3 UBC13 ctr inactive | UBC13 confirm 73
CCN(CC)S(=O)(=O)c1ccc(NC(=O)C(C)N(c2ccc(OC)cc2)S(C)(=O)=O)cc1 (centres undefined)	none
C#CCOCCOCCOCCNc1nc(N2CCOCC2)nc(N2CCN(C(=O)CCCCCCCCCCNC(=O)[C@H](CO)n3cc(CCCCCN)nn3)CC2)n1	UBC13 polyUb 61.5, Apaf1 inhib 43.5 | Casp3 UBC13 ctr inactive | UBC13 confirm inactive
C=C1C(=O)C23C(O)C1CCC2C12COC3(O)C(O)C1C(C)(C)CCC2O (centres undefined)	none (no result: SENP6 inh, SENP7 inh, UBC13 polyUb, Apaf1 inhib, SENP8 block-1)
O=C(O)/C=C/c1ccc(O)c(O)c1	none
O=C1NC[C@H](CCCCN2CCN(CCc3ccc(O)cc3)C(=O)C2=O)N(CCc2ccc(O)cc2)C1=O	none (no result: SENP6 inh, SENP7 inh, UBC13 polyUb, Apaf1 inhib, SENP8 block-1)
CC(=O)Nc1cc2ccccc2oc1=O	none
COc1cc(/C=C2\CCC(C)C3=C(c4cc(OC)c(OC)c(OC)c4)C(C#N)=C(N)OC32)cc(OC)c1OC (centres undefined)	none (no result: SENP6 inh, SENP7 inh, UBC13 polyUb, Apaf1 inhib, SENP8 block-1)
COc1ccccc1-c1sc2cc3c(cc2c1C#Cc1cncn1C)OCO3	UBC13 polyUb 45.1 | Casp3 UBC13 ctr inactive | UBC13 confirm inactive
